In brackets after ≈: the same amount, converted by molar mass.
Experiments:
[1] = tested on: Trypanosoma brucei brucei; experiment: Antitrypanosomal activity against Trypanosoma brucei brucei assessed as parasite growth inhibition after 48 hrs by Cell-Titer Glo assay; assay type: functional, organism-based
[2] = Permeability of the compound by PAMPA; assay type: ADME; settings: for Papp: read-out: permeability
Outline: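 Passive permeability by parallel artificial membrane assay (pION implementation), measured against PBS pH 7.4 sink buffer.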

HepG2 = experiment: Cytotoxicity against human HepG2 cells assessed as growth inhibition after 72 hrs by Cell-Titer Glo assay; assay type: cell-based; settings: HepG2, 72 h
Outline: (§1)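 Human cell lines (Raji Burkitt's lymphoma, BJ immortalized foreskin fibroblast, HEK293 embryonic kidney, HepG2) exposed 72 h to a 10-point threefold dilution series by pin transfer, lowest final 0.5 nM, final DMSO 0.2%; proliferation run in triplicate, EC50 derived.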

[3] = Kinetic solubility in PBS buffer at pH 7.4 after 18 hrs by UV-spectroscopic analysis; assay type: physicochemical; settings: for solubility kinetic at 18 h: PBS buffer, pH 7.4, read-out: Kinetic_solubility
BJ = experiment: Cytotoxicity against human BJ cells assessed as growth inhibition after 72 hrs by Cell-Titer Glo assay; assay type: cell-based; outline: as §1
HEK293 = experiment: Cytotoxicity against HEK293 cells assessed as growth inhibition after 72 hrs by Cell-Titer Glo assay; assay type: cell-based; settings: Homo sapiens, HEK293, 72 h; outline: as §1
Raji = experiment: Cytotoxicity against human Raji cells assessed as growth inhibition after 72 hrs by Cell-Titer Glo assay; assay type: cell-based; outline: as §1
[4] = tested on: Trypanosoma brucei gambiense; experiment: Antitrypanosomal activity against Trypanosoma brucei gambiense STIB930 assessed as parasite growth inhibition after 48 hrs by Cell-Titer Glo assay; assay type: functional, organism-based; settings: STIB930, 48 h
Outline: (§2)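 Parasites exposed to a 10-point threefold dilution series added by pin transfer, lowest final concentration 0.5 nM, final DMSO 0.2%; EC50 from the series, mean of two experiments.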

[5] = tested on: Trypanosoma brucei rhodesiense; experiment: Antitrypanosomal activity against wild type Trypanosoma brucei rhodesiense STIB900 assessed as parasite growth inhibition after 48 hrs by Cell-Titer Glo assay; assay type: functional, organism-based; settings: STIB900, 48 h; outline: as §2
[6] = Half life in mouse liver microsomes; assay type: ADME, Microsome
[7] = Half life in human liver microsomes; assay type: ADME, Microsome
[8] = tested on: Trypanosoma brucei brucei; experiment: Antitrypanosomal activity against Trypanosoma brucei brucei assessed as parasite growth inhibition; assay type: functional, organism-based

SMILES	EC50 [1] [µM]	permeability [2] [×10⁻⁶ cm/s]	solubility kinetic at 18 h [3] [µM]	Papp [2] [×10⁻⁶ cm/s]	EC50 [4] [µM]	EC50 [5] [µM]	half-life [6] [h]	half-life [7] [h]	Kinetic_solubility ([3]; buffer, pH 7.4, 18 h, BLD = below limit of detection)	EC50 [8] [µM]	EC50 (HepG2) [µM]	EC50 (BJ) [µM]	EC50 (HEK293) [µM]	EC50 (Raji) [µM]
C/C=C/C(=O)Nc1cccc(-c2nc3ccccc3s2)c1	> 33	1640	0.11 (≈ 0.0324 µg/mL)	–	–	–	–	–	–	–	> 25	> 25	> 25	> 25
C=CC(=O)Nc1cccc(-c2nc3ccccc3s2)c1	> 33	–	0.18 (≈ 0.0505 µg/mL)	797	–	–	–	–	–	–	> 25	> 25	> 25	> 25
O=C(Nc1cccc(-c2nc3ccccc3s2)c1)c1cccnc1Cl	25	–	0.52 (≈ 0.19 µg/mL)	677	–	–	–	–	–	–	> 25	> 25	> 25	> 25
C=C(C)C(=O)Nc1cccc(-c2nc3ccccc3s2)c1	> 33	–	0.42 (≈ 0.124 µg/mL)	987	–	–	–	–	–	–	> 25	> 25	> 25	> 25
O=C(Nc1cccc(-c2nc3ccccc3s2)c1)c1cc([N+](=O)[O-])cnc1Cl	13	–	0.45 (≈ 0.185 µg/mL)	42	–	–	–	–	–	–	> 25	> 25	> 25	8.4
O=C(Nc1cccc(-c2nc3ccccc3s2)c1)c1cnccc1Cl	0.3	–	0.32 (≈ 0.117 µg/mL)	732	0.061	0.062	–	–	–	–	> 25	> 25	> 25	12
Cc1ccc(-c2nc3ccccc3s2)cc1NC(=O)c1cnccc1Cl	0.058	–	0.14 (≈ 0.0532 µg/mL)	791	0.058	0.055	0.58	3.7	–	–	> 25	> 25	> 25	> 25
O=C(Nc1cccc(-c2nc3ccccc3s2)c1)c1cnc(Cl)s1	18	–	0.94 (≈ 0.35 µg/mL)	133	–	–	–	–	–	–	> 25	> 25	> 25	> 25
Cc1ccc(-c2nc3ccccc3o2)cc1NC(=O)c1cnccc1Cl	0.18	–	0.51 (≈ 0.186 µg/mL)	646	0.17	0.12	–	–	–	–	> 25	> 25	> 25	> 25
CC(C)(CCl)C(=O)Nc1cccc(-c2nc3ccccc3s2)c1	> 33	–	–	891	–	–	–	–	BLD	–	> 25	> 25	> 25	> 25
O=C(Nc1cccc(-c2nc3ccccc3s2)c1)c1ccc(Cl)nc1Cl	11	–	0.35 (≈ 0.14 µg/mL)	104	–	–	–	–	–	–	> 25	> 25	> 25	> 25
O=C(Nc1ccc(F)c(-c2nc3ccccc3s2)c1)c1cnccc1Cl	0.12	–	0.08 (≈ 0.0307 µg/mL)	21	0.038	0.018	> 4	> 4	–	–	> 25	> 25	> 25	> 25
O=C(Nc1cccc(-c2nc3ccccc3s2)c1)c1ccnc(Cl)c1	20	–	0.74 (≈ 0.271 µg/mL)	478	–	–	–	–	–	–	> 25	> 25	> 25	> 25
O=C(O)/C=C/C(=O)Nc1cccc(-c2nc3ccccc3s2)c1	> 33	–	56 (≈ 18.2 µg/mL)	4	–	–	–	–	–	–	> 25	> 25	> 25	> 25

The next lines start with results.

EC50 [1] [µM]	permeability [2] [×10⁻⁶ cm/s]	solubility kinetic at 18 h [3] [µM]	Papp [2] [×10⁻⁶ cm/s]	EC50 [4] [µM]	EC50 [5] [µM]	half-life [6] [h]	half-life [7] [h]	Kinetic_solubility ([3]; buffer, pH 7.4, 18 h, BLD = below limit of detection)	EC50 [8] [µM]	SMILES	EC50 (HepG2) [µM]	EC50 (BJ) [µM]	EC50 (HEK293) [µM]	EC50 (Raji) [µM]
0.12	–	1 (≈ 0.303 µg/mL)	660	–	–	–	–	–	–	O=C(CCl)Nc1cccc(-c2nc3ccccc3s2)c1	16	8.5	10	1.7
0.12	–	0.67 (≈ 0.246 µg/mL)	305	0.12	0.05	–	–	–	–	O=C(Nc1ccc(F)c(-c2nc3ccccc3o2)c1)c1cnccc1Cl	> 25	> 25	> 25	> 25
1.2	–	0.83 (≈ 0.263 µg/mL)	769	–	–	–	–	–	–	CC(Cl)C(=O)Nc1cccc(-c2nc3ccccc3s2)c1 (stereo not drawn)	> 25	> 25	> 25	> 25
0.12	–	0.34 (≈ 0.135 µg/mL)	121	–	–	–	–	–	–	COc1ccc(-c2nc3ccccc3s2)cc1NC(=O)c1cnccc1Cl	> 25	> 25	> 25	13
0.2	–	1.68 (≈ 0.638 µg/mL)	391	–	–	–	–	–	–	COc1ccc(-c2nc3ccccc3o2)cc1NC(=O)c1cnccc1Cl	> 25	> 25	> 25	> 25
> 33	2080	56 (≈ 18.2 µg/mL)	–	–	–	–	–	–	–	CN(C)CCC(=O)Nc1cccc(-c2nc3ccccc3s2)c1	21	> 25	> 25	> 25
24	–	0.32 (≈ 0.117 µg/mL)	563	–	–	–	–	–	–	O=C(Nc1cccc(-c2nc3ccccc3s2)c1)c1ccncc1Cl	> 25	> 25	> 25	> 25
0.18	–	0.18 (≈ 0.0691 µg/mL)	306	–	–	–	–	–	–	O=C(Nc1cc(-c2nc3ccccc3s2)ccc1F)c1cnccc1Cl	> 25	> 25	> 25	> 25
–	–	–	–	–	–	–	–	–	0.027	Cc1ccc(-c2nc3ccccc3s2)cc1NC(=O)c1cc([N+](=O)[O-])c(N2CCNCC2)cc1Cl	–	–	–	–
0.92	–	3 (≈ 0.933 µg/mL)	536	–	–	–	–	–	–	O=C(Nc1ccc(Cl)cc1)c1cc([N+](=O)[O-])ccc1Cl	> 25	> 25	> 25	> 25
0.44	–	0.13 (≈ 0.0478 µg/mL)	258	–	–	–	–	–	–	O=C(Nc1cc(-c2nc3ccccc3o2)ccc1F)c1cnccc1Cl	> 25	> 25	> 25	> 25
